The source of these data is ChEMBL document CHEMBL4184228, “Reversed isoniazids: Design, synthesis and evaluation against Mycobacterium tuberculosis” (Bioorg Med Chem, 2018).

In brackets after ≈: the same amount, converted by molar mass. Activity calls are given as the source filed them. No cut-off for these calls is given here.

Series [1] concerns Mycobacterium tuberculosis. Description: Antimycobacterial activity against isoniazid mono-resistant Mycobacterium tuberculosis isolate R5401 by two fold serial dilution based fluorescence assay. It is filed as functional. The method, boiled down: (§1)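 MGIT 960 (BACTEC) broth assay in 7H9 with 1% OADC and 0.05% Tween 80. Compounds are 10 mM DMSO stocks, two-fold serially diluted, final DMSO ≤1.2%, top concentration 10 µM. Tubes incubated at 37°C with growth units read daily. MIC99 is set against a 1% drug-free growth control tube.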

The subject of series [2] is Mycobacterium tuberculosis. Description: Antimycobacterial activity against isoniazid mono-resistant Mycobacterium tuberculosis isolate R73 by two fold serial dilution based fluorescence assay. It is filed as functional. In short, it runs like this:
as §1

The nature of series [3]: Selectivity index, ratio of IC50 for CHO cells to MIC99 for isoniazid mono-resistant Mycobacterium tuberculosis isolate R5401. It is filed as toxicity. As to conditions: hamster, read-out: Selectivity Index.
For series [4], the system named is Mycobacterium tuberculosis. Description: Antimycobacterial activity against isoniazid mono-resistant Mycobacterium tuberculosis isolate R4965 by two fold serial dilution based fluorescence assay. The format is functional. In short, it runs like this: as §1
Series [5] is described as follows: Selectivity ratio of MIC99 for Mycobacterium tuberculosis H37Rv to MIC99 for isoniazid mono-resistant Mycobacterium tuberculosis isolate R5401. The format is functional.
The subject of series [6] is Mycobacterium tuberculosis variant bovis BCG. Description: Inhibition of efflux pump in Mycobacterium bovis BCG infected in macrophages assessed as accumulation of ethidium bromide at 50 uM by measuring increase in fluorescence intensity after 1 hr by flow cytometric assay relative to control. On the set-up: Activity: scale not given: the % may be the effect or the level left. A general note: In flow cytometry, cells or beads pass a laser one at a time.

For series [7] the test system is unchanged. As to the kind of experiment: Inhibition of efflux pump in Mycobacterium bovis BCG infected in macrophages assessed as accumulation of ethidium bromide at 25 uM by measuring increase in fluorescence intensity after 1 hr by flow cytometric assay. On the set-up: Activity: scale not given: the % may be the effect or the level left.
Series [8] has the same test system. Description: Potency index, ratio of compound effect to CPZ effect for inhibition of efflux pump in Mycobacterium bovis BCG.
Series [9] shares this test system. As to the kind of experiment: Inhibition of efflux pump in Mycobacterium bovis BCG infected in macrophages assessed as accumulation of ethidium bromide at 10 uM by measuring increase in fluorescence intensity after 1 hr by flow cytometric assay. On the set-up: scale not given: the % may be the effect or the level left.

Turning to `O=C(NNCCCN1CCC(=C2c3ccccc3Sc3ccccc32)CC1)c1ccncc1`, the MIC99 is 2.5 µM (≈ 1.14 µg/mL) in [1], above 10 µM in series [2] and above 10 µM in [4]. The selectivity ratio in [3] was found to be 60.8.
Regarding `O=C(NNCCCN1CCN(C(c2ccccc2)(c2ccccc2)c2ccccc2)CC1)c1ccncc1`, the MIC99 in [1] was 2.5 µM (≈ 1.26 µg/mL); in [2], above 10 µM; in series [4] it was above 10 µM. In addition, in series [3], the selectivity ratio came to 78.1.
`O=C(NNCCCN1CCC(N2c3ccccc3Sc3ccccc32)CC1)c1ccncc1`: the values for the MIC99 in [1], in [2] and in [4] were 2.5 µM (≈ 1.15 µg/mL), above 10 µM and above 10 µM, respectively. Moreover, the selectivity ratio in [3] turned out to be 48.8. The Ratio in [5] amounted to 2.
On to `O=C(NNCCCN1c2ccccc2Sc2ccccc21)c1ccncc1`, for which the MIC99 in [1], in series [2] and in [4] was above 10 µM in each case. In addition, the inhibition result in series [6] is “Active”.
In the case of `O=C(NNCCCN1c2ccccc2Sc2ccc(Cl)cc21)c1ccncc1`, the MIC99 in series [1], in series [2] and in series [4] was above 10 µM each time. Moreover, the Activity in series [7] lay within 40 to 90%. For the same compound, the Ratio in [8] came to 2.
`O=C(NNCCCN1CCC(=C2c3ccccc3Sc3ccc(Cl)cc32)CC1)c1ccncc1`: the MIC99 in [1] was 1.25 µM (≈ 0.614 µg/mL); in [2], above 10 µM; in series [4], above 10 µM. Also, in [3], the selectivity ratio amounted to 237.
Regarding `O=C(NNCCCN1CCC(=C2c3ccccc3C=Cc3ccccc32)CC1)c1ccncc1`, the MIC99 in series [1] was 2.5 µM (≈ 1.13 µg/mL); in series [2] it was above 10 µM; in series [4], above 10 µM. Besides, in [3], the selectivity ratio stood at 59.2.
For `O=C(NNCCCNCCCN1c2ccccc2Sc2ccc(Cl)cc21)c1ccncc1`, the MIC99 in [1], in [2] and in [4] was above 10 µM throughout.
On to `O=C(NNCCCN1c2ccccc2Sc2ccc(Cl)cc21)c1ccccc1`, for which the MIC99 in series [2] and in series [4] was above 10 µM in each case. Besides, the Activity in series [6] lay in the range of 40 to 90%. For the same compound, the Ratio in series [8] worked out at 2.
For `O=C(NNCCCN1CCN(CC(O)(c2ccccc2)c2ccccc2)CC1)c1ccncc1`, the MIC99 in series [1] was 2.5 µM (≈ 1.15 µg/mL); in series [2] it was above 10 µM; in series [4], above 10 µM. For the same compound, the selectivity ratio in series [3] was 139.
As to `CN(C)CCCN1c2ccccc2Sc2ccc(Cl)cc21` [CHLORPROMAZINE], the inhibition entry in series [7] was “Active”.
With `O=C(NNCCCN1CCN(C(c2ccccc2)c2ccccc2)CC1)c1ccncc1`, the MIC99 in series [1] is 2.5 µM (≈ 1.07 µg/mL); in [2] it was above 10 µM; in series [4], above 10 µM. In series [3], the selectivity ratio is 19.3. Further, the Ratio in [5] came out at 2.
`O=C(NNCCCN1CCC(N2c3ccccc3Sc3ccc(Cl)cc32)CC1)c1ccncc1`: the results for the MIC99 in series [1], in [2] and in [4] were 1 µM (≈ 0.494 µg/mL), above 10 µM and above 10 µM, respectively. In series [3], the selectivity ratio turned out to be 37. The Activity in [9] was in the range of 40 to 90%. In addition, the Ratio in [8] was 2.
As to `O=C(NNCCCN1CCN(C2c3ccccc3CCc3ccccc32)CC1)c1ccncc1`, the MIC99 in [1], in series [2] and in series [4] was above 10 µM each time.
Consider `O=C(NNCCCNCCCN1c2ccccc2Sc2ccccc21)c1ccncc1`, for which the MIC99 in series [1], in [2] and in series [4] was above 10 µM throughout.
Consider `NNC(=O)c1ccncc1` [ISONIAZID], for which, in series [1], the MIC99 came to 2.5 µM (≈ 0.343 µg/mL). The selectivity ratio in series [3] was above 35. In addition, the inhibition entry in series [6] was “Active”.
For `O=C(NNCCCN1c2ccccc2CCc2ccccc21)c1ccncc1`, the MIC99 in [1], in [2] and in series [4] was above 10 µM each time. Besides, the inhibition entry in series [6] was “Active”.
In the case of `O=C(NNCCCN1c2ccccc2Sc2ccccc21)c1ccccc1`, the MIC99 in series [2] and in [4] was above 10 µM each time. Besides, the Activity in series [6] fell in the range of 40 to 90%. Moreover, in [8], the Ratio was 2.

One may read the MIC99 as an inhibitory concentration at the 99% level, which refers to growth in some studies and to a panel of isolates in others.
